According to ChEMBL document CHEMBL2401705, “Discovery of triazines as potent, selective and orally active PDE4 inhibitors” (Bioorg Med Chem Lett, 2013):
Converted amounts (≈) assume the structure as drawn.

How the values were obtained:
serum albumin = serum albumin (Homo sapiens, UniProt P02768); assay: Binding affinity to human serum albumin; format: ADME; details: read-out: PB (converted)
Mustela putorius furo [1] = assay: Toxicity in po dosed ferret assessed as first emetic dose by measuring occurrence of vomiting episode after 6 hrs; format: organism-based; details: in vivo
Outline: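 Ferrets were given oral doses and watched for 6 h after administration for a vomiting episode; the first emetic dose was reported in mg/kg.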

[2] = Aqueous solubility of the compound at pH 7.4; details: buffer
Mustela putorius furo [3] = assay: Inhibition of LPS-induced neutrophilia in ferret COPD model BAL-fluid at 0.01 mg/kg, po; format: functional
Outline: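 Ferrets challenged by LPS inhalation, with compound given orally. Read-out is the change in neutrophil count in bronchoalveolar lavage fluid, expressed as percentage inhibition.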

[4] = target: 3',5'-cyclic-AMP phosphodiesterase 4A (Homo sapiens, UniProt P27815); assay: Inhibition of human full length PDE4A4 expressed in baculovirus infected sf21 cells
Chain of 3',5'-cyclic-AMP phosphodiesterase 4A (P27815 whole entry): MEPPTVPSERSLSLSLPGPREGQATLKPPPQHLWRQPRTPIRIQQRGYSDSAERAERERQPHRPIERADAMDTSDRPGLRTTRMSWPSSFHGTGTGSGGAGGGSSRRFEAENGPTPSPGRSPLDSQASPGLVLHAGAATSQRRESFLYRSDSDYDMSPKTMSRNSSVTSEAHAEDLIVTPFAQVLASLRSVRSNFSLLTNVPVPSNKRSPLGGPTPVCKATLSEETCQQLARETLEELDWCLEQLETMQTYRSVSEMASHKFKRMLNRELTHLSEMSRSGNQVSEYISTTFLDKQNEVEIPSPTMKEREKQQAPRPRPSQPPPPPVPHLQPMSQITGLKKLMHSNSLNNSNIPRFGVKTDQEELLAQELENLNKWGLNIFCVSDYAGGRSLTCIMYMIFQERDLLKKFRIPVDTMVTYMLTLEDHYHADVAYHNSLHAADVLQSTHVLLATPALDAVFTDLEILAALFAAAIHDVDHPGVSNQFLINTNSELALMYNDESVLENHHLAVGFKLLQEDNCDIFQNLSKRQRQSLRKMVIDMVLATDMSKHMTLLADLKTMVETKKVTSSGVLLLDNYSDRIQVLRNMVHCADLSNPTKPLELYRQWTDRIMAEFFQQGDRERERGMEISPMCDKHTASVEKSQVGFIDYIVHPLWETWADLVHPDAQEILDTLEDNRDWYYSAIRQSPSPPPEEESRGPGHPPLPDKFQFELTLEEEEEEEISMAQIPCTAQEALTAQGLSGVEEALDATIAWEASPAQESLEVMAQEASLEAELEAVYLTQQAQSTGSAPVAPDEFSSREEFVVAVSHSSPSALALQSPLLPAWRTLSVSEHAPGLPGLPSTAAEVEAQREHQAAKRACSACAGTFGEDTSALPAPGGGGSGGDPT

[5] = Intrinsic clearance in rat liver microsomes; format: ADME, Microsome; details: read-out: CLH
[6] = target: High affinity 3',5'-cyclic-AMP phosphodiesterase 7A (Homo sapiens, UniProt Q13946); assay: Inhibition of human full length PDE7A1 expressed in baculovirus infected sf21 cells
Chain of High affinity 3',5'-cyclic-AMP phosphodiesterase 7A (Q13946 whole entry): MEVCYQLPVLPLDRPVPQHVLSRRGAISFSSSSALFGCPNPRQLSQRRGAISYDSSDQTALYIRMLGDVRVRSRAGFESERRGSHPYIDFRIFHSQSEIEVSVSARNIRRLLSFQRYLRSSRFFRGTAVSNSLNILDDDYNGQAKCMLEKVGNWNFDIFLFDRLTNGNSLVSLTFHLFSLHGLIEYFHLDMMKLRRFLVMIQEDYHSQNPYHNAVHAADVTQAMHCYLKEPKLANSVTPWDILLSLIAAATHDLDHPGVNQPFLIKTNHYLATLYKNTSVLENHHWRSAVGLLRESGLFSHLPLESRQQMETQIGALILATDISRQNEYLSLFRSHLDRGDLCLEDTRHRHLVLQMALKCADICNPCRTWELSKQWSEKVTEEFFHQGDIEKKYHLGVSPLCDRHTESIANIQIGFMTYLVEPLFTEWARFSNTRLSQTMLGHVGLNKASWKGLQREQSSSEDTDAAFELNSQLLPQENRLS

Mustela putorius furo [7] = assay: Toxicity in iv dosed ferret assessed as first emetic dose by measuring occurrence of vomiting episode after 6 hrs; format: organism-based; details: in vivo
[8] = Inhibition of cytochrome P450 (unknown origin); format: ADME; details: human
[9] = target: Voltage-gated inwardly rectifying potassium channel KCNH2 (Homo sapiens, UniProt Q12809); assay: Inhibition of human ERG
Chain of Voltage-gated inwardly rectifying potassium channel KCNH2 (Q12809 whole entry): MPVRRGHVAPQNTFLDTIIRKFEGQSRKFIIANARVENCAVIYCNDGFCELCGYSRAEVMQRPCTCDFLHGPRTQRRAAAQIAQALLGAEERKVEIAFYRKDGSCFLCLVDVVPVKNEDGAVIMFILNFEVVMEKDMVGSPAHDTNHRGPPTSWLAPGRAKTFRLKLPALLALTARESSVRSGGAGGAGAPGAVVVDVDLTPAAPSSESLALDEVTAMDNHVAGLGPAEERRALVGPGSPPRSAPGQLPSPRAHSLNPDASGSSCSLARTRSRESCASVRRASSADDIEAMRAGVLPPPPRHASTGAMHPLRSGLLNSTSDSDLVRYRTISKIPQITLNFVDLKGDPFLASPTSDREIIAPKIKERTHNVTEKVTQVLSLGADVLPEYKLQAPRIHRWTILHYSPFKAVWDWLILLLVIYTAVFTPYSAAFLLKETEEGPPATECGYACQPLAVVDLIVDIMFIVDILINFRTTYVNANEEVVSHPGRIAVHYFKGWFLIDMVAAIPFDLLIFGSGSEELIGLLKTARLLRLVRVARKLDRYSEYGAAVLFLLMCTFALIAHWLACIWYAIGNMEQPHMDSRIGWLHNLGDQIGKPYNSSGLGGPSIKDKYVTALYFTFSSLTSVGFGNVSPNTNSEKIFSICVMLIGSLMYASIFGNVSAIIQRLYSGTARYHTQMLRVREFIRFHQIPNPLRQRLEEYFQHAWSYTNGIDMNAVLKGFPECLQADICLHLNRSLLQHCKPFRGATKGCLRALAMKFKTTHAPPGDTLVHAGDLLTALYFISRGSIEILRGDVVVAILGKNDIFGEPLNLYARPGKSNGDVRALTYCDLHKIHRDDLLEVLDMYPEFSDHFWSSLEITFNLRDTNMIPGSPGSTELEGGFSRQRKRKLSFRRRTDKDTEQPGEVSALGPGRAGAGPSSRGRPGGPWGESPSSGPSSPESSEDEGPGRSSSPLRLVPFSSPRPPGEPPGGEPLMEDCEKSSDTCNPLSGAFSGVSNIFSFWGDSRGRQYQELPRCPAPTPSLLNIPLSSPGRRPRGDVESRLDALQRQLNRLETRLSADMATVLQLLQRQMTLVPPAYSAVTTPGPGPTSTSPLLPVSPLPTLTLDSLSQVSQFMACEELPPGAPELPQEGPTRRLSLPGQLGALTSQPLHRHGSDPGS
Outline: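 hERG was tested in a binding-format assay as percent inhibition at a single test concentration of 10 µM.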

Homo sapiens = species on record: Homo sapiens; assay: Selectivity ratio of IC50 for human full length PDE7A1 to IC50 for human full length PDE4A4
Phosphodiesterase 4 = Phosphodiesterase 4 (Homo sapiens, UniProt P27815+Q08499+Q07343+Q08493); assay: Inhibition of PDE4 (unknown origin); format: protein assay

Chain of serum albumin (P02768 whole entry): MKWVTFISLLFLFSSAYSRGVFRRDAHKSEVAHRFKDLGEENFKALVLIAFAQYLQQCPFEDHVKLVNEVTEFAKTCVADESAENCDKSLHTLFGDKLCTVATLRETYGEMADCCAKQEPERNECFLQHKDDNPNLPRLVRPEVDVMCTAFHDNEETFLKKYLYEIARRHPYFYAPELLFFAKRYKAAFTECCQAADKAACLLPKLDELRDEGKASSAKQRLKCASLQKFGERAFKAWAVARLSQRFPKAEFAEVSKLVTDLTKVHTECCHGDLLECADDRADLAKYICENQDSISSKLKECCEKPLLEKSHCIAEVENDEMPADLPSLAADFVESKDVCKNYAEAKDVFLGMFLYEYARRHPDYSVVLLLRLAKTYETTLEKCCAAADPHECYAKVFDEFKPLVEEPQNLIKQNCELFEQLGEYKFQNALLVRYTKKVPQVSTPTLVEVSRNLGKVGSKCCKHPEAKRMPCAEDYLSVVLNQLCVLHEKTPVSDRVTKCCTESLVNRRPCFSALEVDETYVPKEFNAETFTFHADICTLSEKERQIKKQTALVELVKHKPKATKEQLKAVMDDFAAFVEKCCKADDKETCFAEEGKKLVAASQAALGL

Compound | IC50 [4] [nM] | CLint scaled [5] [mL/min/kg] | IC50 [6] [nM] | also measured
O=C(Nc1c(Cl)cncc1Cl)c1ccc(OC(F)F)c(OCC2CC2)c1 [ROFLUMILAST] | – | – | – | fraction unbound (serum albumin): 0.03; Activity (Mustela putorius furo [1]): 1 mg/kg; solubility [2]: 1.3 µg/mL (≈ 3.22 µM); inhibition in vivo at 0.01 mg/kg (Mustela putorius furo [3]): 65%
C#CC(CC)(CC)Nc1nc(NC)nc(-n2cncn2)n1 | 2.7 | 22 | – | –
CNc1nc(Cl)nc(NC(C)(C)C)n1 | 245 | – | – | –
CNc1nc(NC2(C#N)CCCCC2)nc(-n2cccn2)n1 | 3.6 | 103 | > 5000 | –
COc1ccc(C2CNC(=O)C2)cc1OC1CCCC1 (racemic) [ROLIPRAM] | – | – | – | fraction unbound (serum albumin): 0.42; Activity (Mustela putorius furo [7]): 0.3 mg/kg; solubility [2]: 171 µg/mL (≈ 621 µM)
CCCC(C#N)(CCC)Nc1nc(NC)nc(-n2cncn2)n1 | 6.5 | 32 | – | –
CNc1nc(NC2(C#N)CCCCC2)nc(-n2cnc(C#N)n2)n1 | 4.9 | 210 | > 5000 | –
CNc1nc(NC2(C#N)CCCCC2)nc(-n2cncn2)n1 | 1.7 | 52 | > 5000 | inhibition (INH) [8]: Not Active; solubility [2]: 11 µg/mL (≈ 36.7 µM); inhibition (INH) [9]: Not Active; Ratio IC50 (Homo sapiens): > 1000
CCC(C)(C#N)Nc1nc(NC)nc(-n2cncn2)n1 (racemic) | 2.4 | 32 | – | solubility [2]: 50 µg/mL (≈ 183 µM)
CCCC(C#N)(CC)Nc1nc(NC)nc(-n2cncn2)n1 (racemic) | 1.1 | 29 | – | solubility [2]: 76 µg/mL (≈ 252 µM)
O=S1(=O)CCN(c2nc(NC3CC3)nc(C3CC3)n2)C1 | – | – | – | IC50 (Phosphodiesterase 4): 140 nM
CNc1nc(NC2(C#N)CCCCC2)nc(-n2cnc(C)n2)n1 | 1 | > 276 | > 5000 | –
CNc1nc(NC2(C#N)CCCCC2)nc(OC)n1 | 19 | 196 | 521 | –
CCNc1nc(Cl)nc(NC2(C#N)CCCCC2)n1 | 232 | – | – | –
CNc1nc(NC2CCCC2)nc(NC2(C#N)CCCCC2)n1 | 59 | – | > 5000 | –
CNc1nc(Cl)nc(NC2(C#N)CCCCC2)n1 | 40 | 867 | 1070 | –

Continued, in another order:

IC50 [4] [nM] | Compound | CLint scaled [5] [mL/min/kg] | IC50 [6] [nM] | also measured
126 | N#CC1(Nc2nc(Cl)nc(NC3CC3)n2)CCCCC1 | – | – | –
563 | CN(c1nc(N)nc(Cl)n1)C1(C#N)CCCCC1 | – | – | –
0.2 | CNc1nc(NC2(C#N)CCCC(C)C2)nc(-n2cncn2)n1 (mixture of isomers) | 96 | – | –
0.42 | CNc1nc(NC2(C#N)CCCCCC2)nc(-n2cncn2)n1 | 276 | – | solubility [2]: 9 µg/mL (≈ 28.7 µM)
668 | CN(C)c1nc(Cl)nc(NC2(C#N)CCCCC2)n1 | – | – | –
165 | CONc1nc(Cl)nc(NC2(C#N)CCCCC2)n1 | – | – | –
149 | C#CC1(Nc2nc(Cl)nc(NC)n2)CCCCC1 | – | – | –
